Experimental data reported in ChEMBL document CHEMBL1122046, “Quaternary heterocyclylamino beta-lactams: a generic alternative to the classical acylamino side chain” (1982).
Converted amounts (≈) assume the structure as drawn.

Key:
Assay type in all cases: functional
Pseudomonas aeruginosa = test: Minimum inhibitory concentration against aerobic organism Pseudomonas aeruginosa strain 2835
Summary of the method: (§1)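 Agar-dilution MIC in µg/mL against aerobic bacterial strains on tryptocase soy agar, with inoculum applied as spots. Most series used 10^5 cfu per spot, and a later series used 10^4 cfu per spot. In some tables, footnoted strains were instead tested on Mueller-Hinton or nutrient agar. β-Lactamase-producing strains are flagged.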

Salmonella = test: Minimum inhibitory concentration against aerobic organism Salmonella strain 3860; summary of the method: as §1
Klebsiella pneumoniae = test: Minimum inhibitory concentration against aerobic organism Klebsiella pneumoniae strain 4005; summary of the method: as §1
Staphylococcus aureus [1] = test: Minimum inhibitory concentration against aerobic organism Staphylococcus aureus strain 2865; summary of the method: as §1
Staphylococcus aureus [2] = test: Minimum inhibitory concentration against aerobic organism Staphylococcus aureus strain 2868; conditions: Staphylococcus aureus; read-out: MIC; summary of the method: as §1
Klebsiella aerogenes = test: Minimum inhibitory concentration against aerobic organism Enterobacter aerogenes strain 2828; summary of the method: as §1
Enterobacter cloacae = test: Minimum inhibitory concentration against aerobic organism Enterobacter cloacae strain 2646; conditions: Enterobacter cloacae; read-out: MIC; summary of the method: as §1
Escherichia coli = test: MIC against aerobic organism Escherichia coli strain 2891; conditions: Escherichia coli; read-out: MIC; summary of the method: as §1
Enterococcus faecalis = test: Minimum inhibitory concentration against aerobic organism Streptococcus faecalis strain 2864; summary of the method: as §1
Proteus vulgaris = test: Minimum inhibitory concentration against aerobic organism Proteus vulgaris strain 2829; conditions: Proteus vulgaris; read-out: MIC; summary of the method: as §1
Proteus mirabilis = test: Minimum inhibitory concentration against aerobic organism Proteus mirabilis strain 2830; conditions: Proteus mirabilis; read-out: MIC; summary of the method: as §1
Morganella morganii = test: Minimum inhibitory concentration against aerobic organism Morganella morganii strain 2833; conditions: Morganella morganii; read-out: MIC; summary of the method: as §1

Structure (SMILES) | MIC (Pseudomonas aeruginosa) [µg/mL] | MIC (Salmonella) [µg/mL] | MIC (Klebsiella pneumoniae) [µg/mL] | MIC (Staphylococcus aureus [1]) [µg/mL] | MIC (Staphylococcus aureus [2]) [µg/mL] | MIC (Klebsiella aerogenes) [µg/mL] | MIC (Enterobacter cloacae) [µg/mL] | MIC (Escherichia coli) [µg/mL] | MIC (Enterococcus faecalis) [µg/mL] | MIC (Proteus vulgaris) [µg/mL] | MIC (Proteus mirabilis) [µg/mL] | MIC (Morganella morganii) [µg/mL]
O=C([O-])C1=C(Cl)CS[C@@H]2[C@H](Nc3cc[n+](Cc4ccccc4)cc3)C(=O)N12 | > 128 | 128 (≈ 319 µM) | 64 (≈ 159 µM) | 2 (≈ 4.98 µM) | 128 (≈ 319 µM) | 8 (≈ 19.9 µM) | 4 (≈ 9.95 µM) | 0.25 (≈ 0.622 µM) | > 128 | < 0.125 | > 128 | > 128
Cc1nnc(SCC2=C(C(=O)[O-])N3C(=O)[C@@H](Nc4cc[n+](COCC(Cl)(Cl)Cl)cc4C(=O)[O-])[C@H]3SC2)s1.[Na+] | > 128 | > 128 | > 128 | 64 | > 128 | > 128 | > 128 | 128 | > 128 | 16 | > 128 | > 128
Cn1nnnc1SCC1=C(C(=O)[O-])N2C(=O)[C@@H](Nc3cc[n+](COCC(Cl)(Cl)Cl)cc3C(=O)OC(C)(C)C)[C@H]2SC1 | > 128 | > 128 | > 128 | 128 (≈ 192 µM) | > 128 | > 128 | > 128 | 128 (≈ 192 µM) | > 128 | > 128 | > 128 | > 128
[N-]=[N+]=NCC1=C(C(=O)[O-])N2C(=O)[C@@H](Nc3cc[n+](Cc4ccccc4)cc3)[C@H]2SC1 | > 128 | 1 (≈ 2.37 µM) | 64 (≈ 151 µM) | 0.5 (≈ 1.18 µM) | 2 (≈ 4.73 µM) | 8 (≈ 18.9 µM) | 1 (≈ 2.37 µM) | 0.25 (≈ 0.592 µM) | > 128 | < 0.06 | > 128 | > 128
O=C([O-])C1=C(CO)CS[C@@H]2[C@H](Nc3cc[n+](Cc4ccccc4)cc3)C(=O)N12 | > 128 | > 128 | > 128 | 0.5 (≈ 1.26 µM) | 16 (≈ 40.3 µM) | 128 (≈ 322 µM) | 1 (≈ 2.52 µM) | 0.5 (≈ 1.26 µM) | > 128 | < 0.06 | > 128 | > 128
CCO[n+]1ccc(N[C@@H]2C(=O)N3C(C(=O)[O-])=C(CSc4nnnn4C)CS[C@H]23)cc1 | > 128 | 128 (≈ 285 µM) | 128 (≈ 285 µM) | 8 (≈ 17.8 µM) | > 128 | 32 (≈ 71.2 µM) | 1 (≈ 2.22 µM) | 0.125 (≈ 0.278 µM) | > 128 | 0.25 (≈ 0.556 µM) | > 128 | > 128
Cn1nnnc1SCC1=C(C(=O)[O-])N2C(=O)[C@@H](Nc3cc[n+](Cc4ccc(F)cc4)cc3)[C@H]2SC1 | > 128 | 4 (≈ 7.79 µM) | 8 (≈ 15.6 µM) | 0.5 (≈ 0.974 µM) | 1 (≈ 1.95 µM) | 1 (≈ 1.95 µM) | 0.125 (≈ 0.243 µM) | < 0.06 | 128 (≈ 249 µM) | 0.25 (≈ 0.487 µM) | 64 (≈ 125 µM) | 32 (≈ 62.3 µM)
CC(=O)OCC1=C(C(=O)[O-])N2C(=O)[C@@H](Nc3cc[n+](COCc4ccc([N+](=O)[O-])cc4)cc3)[C@H]2SC1 | > 128 | 128 (≈ 249 µM) | 128 (≈ 249 µM) | 2 (≈ 3.89 µM) | 8 (≈ 15.5 µM) | > 128 | 64 (≈ 124 µM) | 1 (≈ 1.94 µM) | > 128 | 1 (≈ 1.94 µM) | > 128 | > 128
CN(C)CCn1nnnc1SCC1=C(C(=O)[O-])N2C(=O)[C@@H](Nc3cc[n+](Cc4ccccc4)cc3)[C@H]2SC1 | > 128 | 2 (≈ 3.62 µM) | 4 (≈ 7.24 µM) | 0.5 (≈ 0.905 µM) | 4 (≈ 7.24 µM) | 0.5 (≈ 0.905 µM) | 0.25 (≈ 0.452 µM) | < 0.06 | 128 (≈ 232 µM) | 0.125 (≈ 0.226 µM) | 128 (≈ 232 µM) | 64 (≈ 116 µM)
O=C([O-])C1=C(CSc2cc[n+](Cc3ccccc3)cc2)CS[C@@H]2[C@H]([N-]c3cc[n+](Cc4ccccc4)cc3)C(=O)N12 | > 128 | 4 (≈ 6.89 µM) | 32 (≈ 55.1 µM) | < 0.06 | 0.25 (≈ 0.43 µM) | 1 (≈ 1.72 µM) | < 0.06 | < 0.06 | 64 (≈ 110 µM) | < 0.06 | 128 (≈ 220 µM) | > 128
